The list is not random: actives were taken first. Their share in the collection is about 2.4%.
PP5 primary: blocks human protein phosphatase 5 activity. P53041. purified PP5c, OMFP substrate fluorescence. inhibition, % at 6.7 µM. 320,000 compounds, 0.18% hits. AID 1987;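 active = inhibition above the campaign's mean inhibition across all tested compounds plus 3 SD, cut at about 9.5% in these data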
H9c2 protect: protects H9c2 cardiomyocytes from peroxide injury; H2O2 injury protection, ATPLite, 2 h; 360,000 compounds, 0.63% hits; protection from H2O2 cell death, % at 20 µM; AID 588492;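 active = compounds giving at least 50% protection of heart cells from peroxide-induced death in the single-dose screen, raw or plate-pattern-corrected value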
CTSL1 counter: cathepsin L1 inhibition, PFM18AAP counter-screen; AID 1906; recombinant F. hepatica cathepsin L1, Z-Leu-Arg-MCA fluorescence; inhibition, % at 5.96 µM; 300,000 compounds, 0.49% hits;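 active = inhibition above the mean of all tested compounds plus 3 SD, set per screening campaign, cut at about 17% in these data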
p-CIP stab down: compounds decreasing mouse p/CIP protein stability | F442A p/CIP-EGFP cells, EGFP fluorescence, 16 h | decrease of EGFP signal, % at 10 µM | 290,000 compounds, 0.01% hits | AID 1984;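 active = EGFP signal decrease of at least 30% at 10 µM or well 3 SD below plate mean, unless failing retest; inactive = the rest, including hits failing retest or dose response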
T cruzi inh: T. cruzi replication inhibition; T. cruzi beta-gal in NIH3T3, luminescence, 90 h; AID 1885; 300,000 compounds, 1.4% hits; inhibition, % (no concentration beside the values);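 active = mean inhibition across valid replicates above about 55%, limit read from the data; inconclusive = mean below that limit but half or more replicates reach it; inactive = mean below it, under half of replicates reach it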;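 note: signal also drops with host cell toxicity which is not excluded here; higher percent means less beta-gal luminescence so fewer parasites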
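compound dosing = single 50 nL compound addition per well in DMSO | material = NIH/3T3 host cells with β-galactosidase reporter T. cruzi | input = 5,000 host fibroblasts per well | timing = ≥90 h infection period, 3 h prior cell attachment | read-out basis = percent inhibition of parasite-derived β-gal signal | detection = GalScreen β-gal luminescence, detergent lysis, 60 min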
GASC-1 inh: inhibitors of human GASC-1 (JMJD2C) demethylase. AID 2099. Q9H3R0. inhibition, % at 2.35 µM. GST-JMJD2C(1-420) H3K9me3 demethylation, DELFIA europium. 330,000 compounds, 0.069% hits;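 active = more than half of a compound's replicate wells show inhibition beyond 50%, single wells judged on their own value; inconclusive = some, but no more than half, of replicates pass 50% inhibition; inactive = no replicate passes 50% inhibition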;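 note: signal counts dimethyl H3K9 product captured on neutravidin plate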
Target sequence (Q9H3R0 1-420 limits assumed): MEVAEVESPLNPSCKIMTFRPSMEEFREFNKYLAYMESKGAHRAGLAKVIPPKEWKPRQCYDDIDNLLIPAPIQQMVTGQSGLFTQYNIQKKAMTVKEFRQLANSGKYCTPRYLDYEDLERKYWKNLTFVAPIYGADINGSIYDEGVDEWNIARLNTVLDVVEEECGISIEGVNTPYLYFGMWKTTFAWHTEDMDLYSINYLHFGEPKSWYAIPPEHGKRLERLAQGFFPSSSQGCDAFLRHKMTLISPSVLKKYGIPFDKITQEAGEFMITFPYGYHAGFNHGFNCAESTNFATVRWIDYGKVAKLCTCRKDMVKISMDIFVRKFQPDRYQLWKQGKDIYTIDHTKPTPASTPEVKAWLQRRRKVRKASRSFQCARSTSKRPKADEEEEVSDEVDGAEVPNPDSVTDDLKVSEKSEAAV
Numbers stand for hits; 0 = inactive; ? = inconclusive; - = not tested or not shown.

SMILES	PP5 primary	H9c2 protect	CTSL1 counter	p-CIP stab down	T cruzi inh	GASC-1 inh
COc1ccc(-c2oc3ncnc(NCCCN4CCOCC4)c3c2-c2ccc(OC)cc2)cc1	0	0	0	0	0	0
O=C(Nc1ccccc1Cl)c1ccccc1Cl	0	0	0	0	0	0
O=C(NC1CCCC1)C(c1ccccc1)N(Cc1ccc(F)cc1)C(=O)c1csnn1 (stereo not drawn)	0	0	0	0	0	0
C/C=C(\C)CN1CCC(n2nccc2NC(=O)c2ccc(OC)cc2)CC1	0	0	0	0	66	0
O=C(NCCc1nc2ccccc2[nH]1)c1cccc(Br)c1	0	0	0	0	56	0
Cc1cc(Nc2cccc([N+](=O)[O-])c2)n2c(nc3ccccc32)c1C#N	0	0	0	0	76	0
CCOC(=O)c1ccccc1NC(=O)CSc1nc2ccccc2c(=O)n1CCCN1CCOCC1	-	0	-	-	-	0
CCCN(C(=O)/C=C/c1ccc(S(=O)(=O)N(CC)CC)cc1)C1CCS(=O)(=O)C1 (stereo not drawn)	-	0	-	-	-	0
OC(c1cc(-c2ccc(C(F)(F)F)cc2)nc(C(F)(F)F)c1)C1CCCCN1 (stereo not drawn)	0	0	0	0	56	0
O=C(CSc1n[nH]c(=O)n1C1CC1)c1c[nH]c2ccccc12	0	0	-	-	-	0
COc1ccc(N/C=C2/Sc3ccccc3NC2=O)cc1	0	0	0	0	68	0
CC(C)COc1ccc(CNC(=S)N/N=C/c2ccc([N+](=O)[O-])cc2)cc1	0	0	0	0	0	0
N/C(CCS(=O)(=O)c1ccc(Cl)cc1)=N\OC(=O)c1ccc(Cl)cc1	0	0	17	0	0	0
CN(C)CCCN(C(=O)COc1ccccc1)c1nc2ccc(F)cc2s1	0	0	0	0	0	0
COc1cccc(NC(=S)N2CCn3cccc3C2c2cccnc2)c1 (stereo not drawn)	0	0	0	0	76.2	0
Cc1cccc(NC(=O)c2nc[nH]c2C(=O)NCCCCCCNC(=O)c2[nH]cnc2C(=O)Nc2cccc(C)c2)c1	0	95	-	-	-	0
Cc1cccc(OCc2nnc(-c3ccc(F)cc3)o2)c1	0	0	-	-	-	0
O=C(C1=C[C@H](c2ccc(Br)cc2)C[C@H](OCCCCO)O1)N1CCN(Cc2ccccc2)CC1	0	0	0	0	56	0
Fc1cnc(N/N=C/c2ccc(-c3ccc(Br)cc3)o2)nc1N1CCOCC1	0	0	0	0	0	0
N#C/C(=C\c1ccc(Sc2ccccc2)o1)c1nc2ccccc2[nH]1	0	0	0	0	60.9	0
O=C(Nc1nc2ccccc2n1Cc1ccccc1)c1ccc(COc2ccccc2[N+](=O)[O-])o1	0	0	0	0	67.9	0
N#C/C(=C\c1ccc(OCCN2CCOCC2)cc1)C(=O)Nc1ccccc1	0	0	0	0	0	0
O=C1C(O)CCN1Cc1ccccc1 (stereo not drawn)	-	0	-	-	-	-
CC(=O)OCCNc1cc(N2CCN(C)CC2)c2noc3c2c1C(=O)c1ccccc1-3	-	0	-	0	-	-
Cc1c(C(=O)NCc2ccc(F)cc2)sc(=O)n1Cc1ccccc1F	-	0	-	-	-	-
SMILES	PP5 primary	H9c2 protect	CTSL1 counter	p-CIP stab down	T cruzi inh	GASC-1 inh
O=C(NCCNC(=O)c1ccccc1)c1ccccc1	0	0	0	0	0	0
O=C(COC(=O)CNC(=O)C1CCCCC1)Nc1ccccc1	-	0	-	-	-	0
C=CCc1c(OC)ccc2c1c(S(=O)(=O)c1ccc(C)cc1)cn2COC	0	0	0	0	0	0
N#Cc1ccc(C=NN2CCCCCC2)cc1	-	0	-	-	-	-
CCOC(=O)CNC(c1ccccc1)c1cc(Br)ccc1NC(=O)CCN1CCOCC1 (stereo not drawn)	0	0	0	0	?	0
CN(CC(=O)Nc1cccc(F)c1)C(=O)c1ccccc1OCC(=O)Nc1cccc(C(F)(F)F)c1	0	0	0	-	61.2	0
CC(C)CNC(=O)C1(C)CCCN1Cc1ccccc1OC(F)F (stereo not drawn)	-	0	-	-	-	-
COc1ccc(C(=O)NNC(=S)NC(=O)c2ccc(F)cc2)cc1Br	0	0	0	-	0	0
CC(=O)OC[C@@H]1CN(Cc2ccccc2)C[C@H](n2cnc3c(NCc4ccc(F)cc4)ncnc32)O1	-	0	-	-	-	-
Cc1ccc2c(c1)-c1c(cnn1CC(=O)NC(C)CCc1ccco1)CO2 (stereo not drawn)	0	0	0	0	0	0
